Values after ≈ are worked out from the molar mass of the structure shown.
Key:
[1] = Solubility in fasted state simulated intestinal fluid; format: physicochemical
[2] = target: Tyrosine-protein kinase Yes (Homo sapiens, UniProt P07947); experiment: Inhibition of recombinant YES by TR-FRET assay
Outline: (§1)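 Recombinant tyrosine kinase incubated with test compound and substrate peptide/ATP for 90 min at 30 °C; enzyme amount, ATP level, substrate and cation vary by kinase. Reaction stopped, then TR-FRET reagent with europium-labelled anti-phospho-substrate antibody added for 5 min at room temperature; substrate phosphorylation read as time-resolved fluorescence.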

Insulin receptor = Insulin receptor (Homo sapiens, UniProt P06213); experiment: Inhibition of recombinant InsR by TR-FRET assay
Ephrin type-A receptor 2 = Ephrin type-A receptor 2 (Homo sapiens, UniProt P29317); experiment: Inhibition of recombinant EphA2 by TR-FRET assay; outline: as §1
[3] = target: Tyrosine-protein kinase ABL1 (Homo sapiens, UniProt P00519); experiment: Inhibition of recombinant Abl by TR-FRET assay; outline: as §1
MCF7 = experiment: Cytotoxicity against human MCF7 cells after 96 hrs by WST8 assay; details: MCF7, 96 h
MKN-28 = experiment: Cytotoxicity against human MKN28 cells after 96 hrs by WST8 assay; details: MKN-28, 96 h
[4] = target: Protein-tyrosine kinase 6 (Homo sapiens, UniProt Q13882); experiment: Inhibition of recombinant BRK by TR-FRET assay; outline: as §1
HCT-116 = experiment: Cytotoxicity against human HCT116 cells after 96 hrs by WST8 assay; details: HCT-116, 96 h
MDA-MB-231 = experiment: Cytotoxicity against human MDA-MB-231 cells after 96 hrs by WST8 assay; details: MDA-MB-231, 96 h
Aurora kinase A = target: T1, Aurora kinase A (Homo sapiens, UniProt O14965); experiment: Inhibition of recombinant Aurora A by IMAP assay
T1 sequence (O14965 whole entry): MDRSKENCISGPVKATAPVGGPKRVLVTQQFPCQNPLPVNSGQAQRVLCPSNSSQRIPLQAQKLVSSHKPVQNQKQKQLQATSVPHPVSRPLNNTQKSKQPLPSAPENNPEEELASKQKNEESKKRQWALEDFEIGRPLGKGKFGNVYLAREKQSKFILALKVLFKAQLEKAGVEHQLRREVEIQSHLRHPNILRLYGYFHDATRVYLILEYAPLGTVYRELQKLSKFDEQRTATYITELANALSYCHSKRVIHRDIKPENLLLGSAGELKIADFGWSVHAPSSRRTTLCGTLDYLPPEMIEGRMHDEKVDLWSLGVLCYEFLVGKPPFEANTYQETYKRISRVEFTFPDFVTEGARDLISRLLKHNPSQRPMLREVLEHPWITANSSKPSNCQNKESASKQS
Outline: (§2)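 Recombinant enzyme mixed with test compound and substrate peptide/ATP solution, incubated 90 min at 30 °C; enzyme quantity, ATP, substrate and cation set per kinase. IMAP reagent then added for 5 min at room temperature, and peptide phosphorylation quantified by fluorescence polarization.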

[5] = target: RAC-alpha serine/threonine-protein kinase (Homo sapiens, UniProt P31749); experiment: Inhibition of recombinant AKT1 by IMAP assay; outline: as §2
Calu-6 = experiment: Cytotoxicity against human Calu6 cells after 96 hrs by WST8 assay; details: Calu-6, 96 h
[6] = target: Mast/stem cell growth factor receptor Kit (Homo sapiens, UniProt P10721); experiment: Inhibition of recombinant Kit by TR-FRET assay; outline: as §1
NCI-H460 = experiment: Cytotoxicity against human NCI-H460 cells after 96 hrs by WST8 assay; details: NCI-H460, 96 h
MKN-45 = experiment: Cytotoxicity against human MKN45 cells after 96 hrs by WST8 assay; format: functional, cell-based; details: MKN-45, 96 h
Outline: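 Tumour cells exposed to a range of compound concentrations for 96 h; cytotoxicity read with WST-8 cell counting kit.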

[7] = target: Cyclin-dependent kinase 1 (Homo sapiens, UniProt P06493); experiment: Inhibition of recombinant CDK1 by IMAP assay; outline: as §2
[8] = target: Macrophage-stimulating protein receptor (Homo sapiens, UniProt Q04912); experiment: Inhibition of recombinant RON by TR-FRET assay; outline: as §1
BXPC-3 = experiment: Cytotoxicity against human BxPC3 cells after 96 hrs by WST8 assay; details: BXPC-3, 96 h
[9] = target: Hepatocyte growth factor receptor (Homo sapiens, UniProt P08581); experiment: Inhibition of recombinant c-Met by TR-FRET assay
T47D = experiment: Cytotoxicity against human T47D cells after 96 hrs by WST8 assay
HUVEC [10] = experiment: Inhibition of ECGS-induced proliferation of HUVEC after 96 hrs by WST8 assay; details: Homo sapiens
PC-3 = experiment: Cytotoxicity against human PC3 cells after 96 hrs by WST8 assay; details: PC-3, 96 h
HUVEC [11] = experiment: Inhibition of VEGF-induced proliferation of HUVEC after 96 hrs by WST8 assay; details: Homo sapiens
WiDr = experiment: Cytotoxicity against human WiDr cells after 96 hrs by WST8 assay
[12] = target: Leukocyte tyrosine kinase receptor (Homo sapiens, UniProt P29376); experiment: Inhibition of recombinant LTK by TR-FRET assay; outline: as §1
Chain of Leukocyte tyrosine kinase receptor (P29376 whole entry): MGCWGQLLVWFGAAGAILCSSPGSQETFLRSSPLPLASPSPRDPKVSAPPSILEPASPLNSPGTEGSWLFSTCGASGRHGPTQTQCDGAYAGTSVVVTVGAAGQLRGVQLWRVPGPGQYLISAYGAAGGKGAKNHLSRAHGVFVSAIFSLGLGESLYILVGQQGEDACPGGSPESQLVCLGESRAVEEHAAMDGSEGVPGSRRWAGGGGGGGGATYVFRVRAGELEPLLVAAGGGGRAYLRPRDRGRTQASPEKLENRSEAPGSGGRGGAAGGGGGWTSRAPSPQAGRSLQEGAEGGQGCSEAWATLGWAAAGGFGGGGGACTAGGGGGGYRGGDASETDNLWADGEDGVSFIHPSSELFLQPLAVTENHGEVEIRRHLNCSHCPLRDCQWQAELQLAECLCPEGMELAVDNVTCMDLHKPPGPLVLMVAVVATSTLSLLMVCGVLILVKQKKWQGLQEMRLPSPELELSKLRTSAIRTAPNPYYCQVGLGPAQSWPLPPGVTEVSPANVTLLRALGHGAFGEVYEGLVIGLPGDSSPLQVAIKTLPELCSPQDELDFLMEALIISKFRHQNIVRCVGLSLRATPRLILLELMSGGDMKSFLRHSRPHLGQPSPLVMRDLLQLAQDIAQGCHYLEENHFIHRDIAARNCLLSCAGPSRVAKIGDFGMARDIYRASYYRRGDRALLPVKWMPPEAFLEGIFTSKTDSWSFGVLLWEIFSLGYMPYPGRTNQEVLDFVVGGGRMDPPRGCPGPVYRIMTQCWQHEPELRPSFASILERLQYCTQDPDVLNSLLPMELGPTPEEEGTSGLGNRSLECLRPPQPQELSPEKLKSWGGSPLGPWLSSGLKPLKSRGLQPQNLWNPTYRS

Chain of Macrophage-stimulating protein receptor (Q04912 25-304 limits assumed): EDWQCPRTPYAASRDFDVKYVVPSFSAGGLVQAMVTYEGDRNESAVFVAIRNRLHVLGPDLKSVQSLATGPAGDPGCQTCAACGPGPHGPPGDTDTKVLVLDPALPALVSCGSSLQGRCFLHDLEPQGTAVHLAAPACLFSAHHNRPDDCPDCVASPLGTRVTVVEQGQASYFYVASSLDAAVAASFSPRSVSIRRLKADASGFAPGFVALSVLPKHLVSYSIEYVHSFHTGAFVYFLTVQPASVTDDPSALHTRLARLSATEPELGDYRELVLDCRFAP
Chain of Macrophage-stimulating protein receptor (Q04912 310-1400 limits assumed): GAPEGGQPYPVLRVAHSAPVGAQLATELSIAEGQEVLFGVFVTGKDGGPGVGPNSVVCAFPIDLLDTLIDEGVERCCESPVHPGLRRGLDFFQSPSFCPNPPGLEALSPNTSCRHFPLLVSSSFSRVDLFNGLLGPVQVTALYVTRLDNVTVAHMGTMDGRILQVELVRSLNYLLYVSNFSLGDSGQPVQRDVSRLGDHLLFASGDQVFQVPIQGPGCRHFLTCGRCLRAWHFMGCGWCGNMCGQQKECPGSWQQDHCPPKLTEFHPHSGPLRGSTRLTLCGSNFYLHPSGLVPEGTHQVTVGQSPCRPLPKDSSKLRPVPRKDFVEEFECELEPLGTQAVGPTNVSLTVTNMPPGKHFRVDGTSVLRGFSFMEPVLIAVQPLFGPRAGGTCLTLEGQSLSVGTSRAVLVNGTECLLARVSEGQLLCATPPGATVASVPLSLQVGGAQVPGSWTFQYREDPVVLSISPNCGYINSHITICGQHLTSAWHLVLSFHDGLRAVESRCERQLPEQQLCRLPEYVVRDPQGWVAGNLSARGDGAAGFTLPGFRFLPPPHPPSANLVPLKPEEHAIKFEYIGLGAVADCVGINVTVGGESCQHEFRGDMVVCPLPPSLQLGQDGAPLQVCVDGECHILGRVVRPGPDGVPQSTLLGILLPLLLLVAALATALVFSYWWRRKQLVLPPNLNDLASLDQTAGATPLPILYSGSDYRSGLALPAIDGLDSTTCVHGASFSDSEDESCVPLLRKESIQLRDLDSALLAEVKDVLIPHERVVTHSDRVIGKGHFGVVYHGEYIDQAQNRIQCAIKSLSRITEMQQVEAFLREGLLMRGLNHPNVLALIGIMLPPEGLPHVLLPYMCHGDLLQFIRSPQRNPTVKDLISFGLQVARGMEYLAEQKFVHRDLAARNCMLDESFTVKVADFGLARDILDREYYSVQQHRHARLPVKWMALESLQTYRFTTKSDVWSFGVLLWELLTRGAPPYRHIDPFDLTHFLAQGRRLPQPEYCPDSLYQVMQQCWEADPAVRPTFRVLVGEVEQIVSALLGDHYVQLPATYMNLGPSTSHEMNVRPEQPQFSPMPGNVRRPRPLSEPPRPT
Chain of Hepatocyte growth factor receptor (P08581 whole entry): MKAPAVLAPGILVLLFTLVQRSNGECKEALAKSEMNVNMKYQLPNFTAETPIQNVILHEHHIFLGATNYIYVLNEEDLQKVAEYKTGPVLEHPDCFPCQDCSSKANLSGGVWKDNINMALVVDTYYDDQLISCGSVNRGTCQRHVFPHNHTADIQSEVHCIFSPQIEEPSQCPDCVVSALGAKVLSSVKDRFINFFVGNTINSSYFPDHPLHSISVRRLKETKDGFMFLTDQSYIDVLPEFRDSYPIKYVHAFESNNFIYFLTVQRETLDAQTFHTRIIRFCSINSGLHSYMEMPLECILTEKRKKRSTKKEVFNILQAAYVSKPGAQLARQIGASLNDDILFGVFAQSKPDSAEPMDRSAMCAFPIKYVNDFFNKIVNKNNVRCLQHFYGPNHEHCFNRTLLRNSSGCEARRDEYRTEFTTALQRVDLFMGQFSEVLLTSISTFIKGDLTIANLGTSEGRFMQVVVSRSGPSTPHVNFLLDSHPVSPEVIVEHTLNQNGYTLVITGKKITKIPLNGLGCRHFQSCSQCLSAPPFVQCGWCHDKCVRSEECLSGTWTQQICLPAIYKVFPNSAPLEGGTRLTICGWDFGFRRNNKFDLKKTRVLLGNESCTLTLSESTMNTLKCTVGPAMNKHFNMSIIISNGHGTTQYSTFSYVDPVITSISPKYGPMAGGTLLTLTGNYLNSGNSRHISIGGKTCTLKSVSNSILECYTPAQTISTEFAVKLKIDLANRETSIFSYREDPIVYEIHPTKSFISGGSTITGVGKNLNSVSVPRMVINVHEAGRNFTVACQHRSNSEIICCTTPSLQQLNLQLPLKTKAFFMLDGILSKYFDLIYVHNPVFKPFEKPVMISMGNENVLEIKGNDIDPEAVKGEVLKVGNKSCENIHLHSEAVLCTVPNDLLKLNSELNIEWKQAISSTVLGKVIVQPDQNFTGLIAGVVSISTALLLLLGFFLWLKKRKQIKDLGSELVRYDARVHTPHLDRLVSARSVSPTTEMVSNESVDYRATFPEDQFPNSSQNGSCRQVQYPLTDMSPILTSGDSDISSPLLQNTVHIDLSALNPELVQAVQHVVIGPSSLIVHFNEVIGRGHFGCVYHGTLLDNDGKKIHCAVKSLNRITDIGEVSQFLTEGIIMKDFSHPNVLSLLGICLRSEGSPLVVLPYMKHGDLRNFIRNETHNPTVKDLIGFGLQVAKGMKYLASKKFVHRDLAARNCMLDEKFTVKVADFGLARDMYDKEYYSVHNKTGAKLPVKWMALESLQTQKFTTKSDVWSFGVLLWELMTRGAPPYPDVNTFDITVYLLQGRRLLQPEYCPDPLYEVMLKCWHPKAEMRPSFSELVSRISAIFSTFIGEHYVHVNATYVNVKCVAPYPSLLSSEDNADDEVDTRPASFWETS
Chain of Protein-tyrosine kinase 6 (Q13882 whole entry): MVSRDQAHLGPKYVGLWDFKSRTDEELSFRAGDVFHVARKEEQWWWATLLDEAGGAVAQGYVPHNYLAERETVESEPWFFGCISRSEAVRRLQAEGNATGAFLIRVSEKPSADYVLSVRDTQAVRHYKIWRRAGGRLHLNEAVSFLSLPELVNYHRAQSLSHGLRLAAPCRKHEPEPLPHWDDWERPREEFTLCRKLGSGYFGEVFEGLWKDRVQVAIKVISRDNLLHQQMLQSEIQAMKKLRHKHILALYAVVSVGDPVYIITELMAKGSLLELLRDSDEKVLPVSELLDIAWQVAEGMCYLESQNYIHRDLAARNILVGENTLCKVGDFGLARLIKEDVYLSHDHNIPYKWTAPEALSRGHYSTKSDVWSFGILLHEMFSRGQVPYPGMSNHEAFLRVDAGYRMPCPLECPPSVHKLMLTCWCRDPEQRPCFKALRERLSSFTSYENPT
Chain of RAC-alpha serine/threonine-protein kinase (P31749 whole entry): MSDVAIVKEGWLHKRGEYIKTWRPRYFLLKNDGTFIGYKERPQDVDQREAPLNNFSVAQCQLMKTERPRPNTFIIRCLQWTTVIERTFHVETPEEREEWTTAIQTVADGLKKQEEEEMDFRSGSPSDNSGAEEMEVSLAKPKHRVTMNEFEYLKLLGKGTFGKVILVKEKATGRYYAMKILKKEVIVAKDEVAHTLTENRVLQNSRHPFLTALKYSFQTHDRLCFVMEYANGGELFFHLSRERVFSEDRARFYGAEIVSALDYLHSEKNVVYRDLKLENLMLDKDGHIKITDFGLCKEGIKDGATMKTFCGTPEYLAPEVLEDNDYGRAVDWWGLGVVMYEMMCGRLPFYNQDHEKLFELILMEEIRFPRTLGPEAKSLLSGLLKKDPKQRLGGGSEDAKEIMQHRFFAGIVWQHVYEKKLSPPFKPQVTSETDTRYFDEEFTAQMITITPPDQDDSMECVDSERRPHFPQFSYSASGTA
Chain of Cyclin-dependent kinase 1 (P06493 whole entry): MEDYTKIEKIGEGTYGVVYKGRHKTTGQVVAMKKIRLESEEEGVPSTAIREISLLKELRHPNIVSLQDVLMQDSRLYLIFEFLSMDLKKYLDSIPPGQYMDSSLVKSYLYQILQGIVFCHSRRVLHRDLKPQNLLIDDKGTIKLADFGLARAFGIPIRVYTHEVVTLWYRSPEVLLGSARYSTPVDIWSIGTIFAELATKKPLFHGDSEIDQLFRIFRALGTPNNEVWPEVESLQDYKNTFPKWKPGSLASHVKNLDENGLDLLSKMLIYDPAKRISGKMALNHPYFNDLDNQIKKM

- solubility [1]: 345 µg/mL (≈ 823 µM)
- IC50 [2]: > 50 µM
- IC50 (Insulin receptor): > 50 µM
- IC50 (Ephrin type-A receptor 2): 5.2 µM
- IC50 [3]: > 50 µM
- IC50 [4]: > 50 µM
- IC50 (Aurora kinase A): 22 µM
- IC50 [5]: > 50 µM
- IC50 [6]: 41 µM
- IC50 [7]: > 50 µM
- IC50 [8]: 0.23 µM
- IC50 [9]: 0.0093 µM
- IC50 [12]: 10 µM
SMILES: C[C@@H](Oc1ccc2ncc(C3CC3C(N)=O)cc2c1)c1c(Cl)ccc(F)c1Cl (stereo partly specified)
- IC50 (MCF7): > 1 µM
- IC50 (MKN-28): > 1 µM
- IC50 (HCT-116): > 1 µM
- IC50 (MDA-MB-231): > 1 µM
- IC50 (Calu-6): > 1 µM
- IC50 (NCI-H460): > 1 µM
- IC50 (MKN-45): 0.093 µM
- IC50 (BXPC-3): > 1 µM
- IC50 (T47D): > 1 µM
- IC50 (HUVEC [10]): 9.9 µM
- IC50 (PC-3): > 1 µM
- IC50 (HUVEC [11]): 6.7 µM
- IC50 (WiDr): > 1 µM
